L major viab: Leishmania major promastigote growth inhibition. Leishmania major promastigotes, resazurin fluorescence viability. inhibition, % at 10 µM. 9% of 200,000 active. AID 1063; in the data active means inhibition above about 50%;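 further: promastigotes grown with compound for 44 hours at 28 °C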
T cruzi inh: blocks replication of Trypanosoma cruzi. T. cruzi beta-gal in NIH3T3, luminescence, 90 h. inhibition, % (test concentration not listed). 1.4% of 300,000 active. AID 1885;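 active means mean inhibition across valid replicates above about 55%, limit read from the data; inconclusive means mean below that limit but half or more replicates reach it; inactive means mean below it, under half of replicates reach it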;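 further: signal also drops with host cell toxicity which is not excluded here; 0% = plate median of DMSO wells and 100% = zero luminescence signal; higher percent means less beta-gal luminescence so fewer parasites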
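Incubation – ≥90 h infection period, 3 h prior cell attachment · System – NIH/3T3 fibroblasts plus reporter T. cruzi · Doses – compound pinned at 50 nL/well, DMSO · Read-out basis – percent inhibition of parasite-derived β-gal signal · Signal – luminescent β-galactosidase signal after 60 min lysis · Also added – 5000 T. cruzi trypomastigotes/well · Medium – Low-serum DMEM with 2% FBS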
UPR CHOP act: apoptotic UPR (CHOP) activation; AID 449763; activation, % at 10 µM; CHO-CHOP luciferase reporter, luminescence; percent of tunicamycin response over DMSO baseline; 0.34% of 330,000 active;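 active means at 10 µM dose, activation of 40% or more, normalized to positive control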;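 further: 100% = tunicamycin at 10 µg/mL and 0% = DMSO alone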
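Evaluation: % reporter activation, DMSO baseline versus tunicamycin full activation; System: CHO-CHOP luciferase reporter cell line; Input: 500 cells/well; Incubation: 6 h compound treatment, 37 °C; Measured by: Steady-Glo luciferase luminescence; Dosing: one dose, 10 µM in 0.5% DMSO; Buffer or medium: F12 medium, 10% FBS; Benchmarks: positive tunicamycin 10 µg/mL, negative DMSO alone.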
XBP1 UPR activ: activators of adaptive arm of unfolded protein response (XBP1); 0.33% of 330,000 active; activation, % at 20 µM; CHO-XBP1 luciferase reporter, IRE1-XBP1 UPR activation, luminescence; percent of tunicamycin response, DMSO as zero;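 active means versus positive control, 20 µM dose yields 30% or more activation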;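 further: 100% = tunicamycin at 10 µg/mL and 0% = DMSO only wells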
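Signal: luciferase luminescence; Assay system: CHO-XBP1 luciferase reporter cells; Amount: one thousand reporter cells per well; Dosing: 20 µM single concentration, DMSO 1%; Benchmarks: high control tunicamycin 10 µg/mL final, low control DMSO vehicle only; Schedule: 6 h compound exposure at 37 °C, 5% CO2; Evaluation: percent activation relative to tunicamycin reference.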
CHOP inh: inhibitors of CHOP induction in ER stress response; CHO-K1 CHOP-promoter luciferase, tunicamycin-induced, 15-18 h; inhibition, % at 10 µM; 3.8% of 220,000 active; AID 2732;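 active means compounds that reduced the stress-induced luciferase reporter signal by more than about 70% of percent inhibition, limit read from the data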;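 further: 0% = tunicamycin plus vehicle and 100% = wells without tunicamycin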
Dynein transport: dynein cargo transport inhibition | AID 1381 | z-score, hits read low | 3617.4 mouse cells, GR-EGFP nuclear translocation imaging; test concentration mostly 20 µM; stimulated with dexamethasone, 1 µM; stronger effect = lower value | 0.47% of 220,000 active;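 active means plate z-score of nuclear minus cytoplasmic receptor signal below a set negative limit, without overly bright fluorescence or cell loss, cut at about -3.5 in these data, passing the limit was not always enough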;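 further: z-score of nuclear minus cytoplasmic ring GR-EGFP intensity difference per well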
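Buffer or medium: tet-free medium with charcoal-stripped serum / Also added: dexamethasone agonist, 1.0 µM final, for 30 min / Timing: induction 48 h, compound 1 h, agonist 30 min / Measured by: high-content fluorescence imaging after fixation / Read-out: nuclear-to-cytoplasmic GR-EGFP distribution per well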
Dynein confirm: dynein cargo transport inhibition, confirmation; shares compounds with Dynein transport; 69% of 1,000 active; AID 463116; 3617.4 GR-EGFP nuclear translocation imaging, dexamethasone-induced; calls only at 20 µM;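 active means inhibition of receptor movement into the nucleus at or above a set limit in both runs, with normal cell brightness and cell count; inconclusive means limit reached in only one run, brightness and count normal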;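 further: dexamethasone at 1 µM final in well for 30 min; nuclear minus cytoplasmic GR-EGFP mean intensity difference in channel 2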
* = called active by the depositor; i = inactive; ? = inconclusive; . = not tested or not shown; + = active, no number. This is one part of a sample in which hits are shown more often than they occur.

SMILES | L major viab | T cruzi inh | UPR CHOP act | XBP1 UPR activ | CHOP inh | Dynein transport | Dynein confirm
Cc1cccc(-c2cc3nc4c(c(N5CCCC(O)C5)n3n2)CCC4)c1 (stereo unspecified) | 39 | 23 | 0 | 6 | 18 | 0.78 | .
O=C1/C(=C/c2ccc(N3CCCC3)cc2)NC(=S)N1C1CC1 | 30 | 9 | 14 | -1 | -5 | -5 | +
CCC(=O)N1CCN(c2ccc(NC(=O)COc3ccccc3Cl)cc2)CC1 | 3 | -10 | 0 | -1 | 10 | 0.88 | .
Cc1cc(C=C2C(=O)c3ccccc3C2=O)c(C)n1-c1ccc(C(=O)O)cc1 | 4 | -11 | -1 | 1 | -3 | 0.77 | .
Nc1nc(CCl)nc(Nc2ccc3ccccc3c2)n1 | . | 18 | . | . | -114 | -4.3* | +
Nc1ccc(Nc2ccccc2)c(Cl)c1 | 4 | 18 | 1 | 7 | 11 | -1.3 | .
Cc1cc2oc(=O)cc(Cn3ncc(Cl)c(Cl)c3=O)c2cc1Cl | 100* | 57* | 2 | -8 | 105* | -6.1* | +
CCOC(=O)CCSc1nc(C)cc(C(F)(F)F)c1C#N | -5 | 9 | 0 | -2 | 2 | -9 | i
COc1ccccc1N1CCN(C2CCCN(C(=O)Cn3cccn3)C2)CC1 (stereo unspecified) | . | -8 | 1 | -2 | . | . | .
CN1C(=S)N(c2cccnc2)C(=O)/C1=C\c1ccc(C(C)(C)C)cc1 | 96* | 13 | 7 | 4 | 43 | -3.7* | ?
COCCCNc1c2c3c(cccc3[nH]c1=O)C(=O)c1ccccc1-2 | 12 | . | 4 | 2 | 22 | -4.9* | +
O=C(Nc1ncccn1)c1ccc([N+](=O)[O-])o1 | -2 | 12 | 1 | 0 | -12 | -0.32 | .
COc1ccc(C(=O)C2CCCN(Cc3c(F)ccc(F)c3F)C2)c(OC)c1 (stereo unspecified) | . | 21 | -1 | -4 | . | . | .
Cc1ccc(C)c(S(=O)(=O)N2CCCCC2CCNC(=O)C(=O)NCc2ccco2)c1 (stereo unspecified) | . | -9 | 2 | -1 | . | . | .
CCCCn1c(N)c(N(CCOC)C(=O)c2c(CC)noc2C)c(=O)[nH]c1=O | . | . | 0 | 0 | . | . | .
COc1cc(C(=O)Sc2ccc(C)cc2)cc(OC)c1OC | 32 | 18 | 20 | 5 | 82* | -4.4* | +
Cc1cc(-c2nnc(-c3ccccc3)c(-c3ccccc3)n2)c(C)o1 | 17 | 13 | 3 | 1 | -12 | -3.7* | i
Cc1cc(NC(=O)COC(=O)C(Nc2ccc(C(F)(F)F)cc2Cl)C(C)C)no1 (stereo unspecified) | 11 | 7 | 0 | 8 | 102* | -0.49 | .
CCCC(=O)N1CCN(c2ccc(NC(=O)c3ccc([N+](=O)[O-])o3)cc2)CC1 | 100* | 38 | . | . | -55 | -4.1* | +
CC(=O)NC(CSC(CC(=O)c1ccco1)c1ccc(C)cc1)C(=O)O (stereo unspecified) | 18 | -28 | 1 | 4 | -25 | -4.3* | i
CCOC(=S)SCC(=O)Nc1nc(C)c(C)s1 | . | -71 | 3 | -5 | -95 | -3.9* | +
COc1ccc(C(=O)COC(=O)c2sccc2C)cc1OC | . | . | 7 | 6 | . | . | .
CCCCc1ccc(/C=C2\C(=O)c3ccccc3C(O)=C2C(=O)OCC)cc1 | 12 | 51 | 11 | 10 | -13 | -4.2* | +
COc1ccc(C(C#N)N2N=C(C)CC2c2ccccc2)cc1 (stereo unspecified) | . | 2 | 2 | -3 | . | . | .
Cc1ccc(C)c(OCC(O)CN2C(C)CCCC2C)c1 (stereo unspecified) | 44 | 12 | 0 | -2 | 0 | -1.5 | .
SMILES | L major viab | T cruzi inh | UPR CHOP act | XBP1 UPR activ | CHOP inh | Dynein transport | Dynein confirm
CCOC(=O)c1c(C)oc2c(F)c(F)c(F)c(F)c2c1=O | -3 | -17 | 2 | -5 | . | -4.6* | +
O=C(Nc1cc(C(F)(F)F)ccc1N1CCCC1)C1CCCO1 (stereo unspecified) | . | . | -1 | 0 | . | . | .
COc1ccccc1NC(=O)NCCN1CCN(c2cccc(Cl)c2)CC1 | . | -8 | 0 | -1 | . | . | .
Nc1c(-c2ccccc2)cnn1-c1ccccc1 | . | -16 | 3 | -1 | . | . | .
COc1ccc(-n2nc(C(=O)c3cccs3)cc(-c3nc4ccccc4[nH]3)c2=N)cc1 | 99* | 73* | 5 | -2 | 69 | -5.9 | i
CCOC(=O)/C(=C\c1ccc(C)cc1)NC(=O)c1ccccc1 | 2 | 4 | 0 | 3 | 0 | 0.26 | .
CC1=CC(=O)C(C(C)C)=C/C1=N/OS(=O)(=O)c1ccccc1 | . | 53 | -9 | -8 | 106* | -4.2* | i
CCc1ccc(N2C(=O)C3C4CCC(C4=C(C)C)C3C2=O)cc1 (stereo unspecified) | 0 | 8 | 2 | -1 | 50 | -0.35 | .
O=C(/C=C/c1ccco1)OCC(=O)N1CCCCC1 | . | . | 3 | 1 | . | . | .
O=C(Nc1ccccc1-c1nc2ccccc2s1)c1ccc(Br)o1 | -1 | 0 | 1 | 2 | -41 | -1 | .
Cc1cccc(Cn2ncc(Cl)c(Cl)c2=O)c1 | 62* | -21 | 19 | 4 | -99 | -4.3* | +
O=C(O)c1ccc(NC2=C(Cl)C(=O)c3ccccc3C2=O)cc1 | . | 55* | 3 | -6 | 34 | -5.2* | +
Cc1cc(NC(=O)CSC2=NS(=O)(=O)c3ccccc3N2)no1 | . | -3 | 2 | -1 | . | . | .
CCOc1ccc(N2C(=O)CC(Sc3n[nH]c(-c4ccccc4)n3)C2=O)cc1 (stereo unspecified) | -2 | 3 | 1 | -5 | -11 | -5.2* | i
CC(=O)Nc1sc(/C(C#N)=C/c2ccc(Cl)c(Cl)c2)nc1-c1ccc(C)cc1 | 1 | 10 | . | . | 4 | -5.9* | +
COCC(C)NS(=O)(=O)c1ccc(C(=O)NCCCn2ccc3ccccc32)cc1 (stereo unspecified) | . | 13 | -1 | -2 | . | . | .
CNc1ccc(/C=C2\CSc3ccccc3C2=O)cc1[N+](=O)[O-] | 99* | 1 | 3 | 5 | -27 | -4* | i
Cc1ccc(C(=O)/C=C/c2ccccc2[N+](=O)[O-])cc1 | 42 | -22 | 3 | -2 | -48 | -4.7* | +
Cc1cc(C)n(C(C[N+](=O)[O-])c2ccc(Cl)cc2)n1 (stereo unspecified) | 100* | -9 | 40 | 12 | 39 | -5.6* | i

Screening results deposited in PubChem by several laboratories.
